Results reported in ChEMBL document CHEMBL1132482, “Discovery of a series of cyclohexylethylamine-containing protein farnesyltransferase inhibitors exhibiting potent cellular activity” (J Med Chem, 1999).

Columns and labels:
[1] = target: Protein farnesyltransferase (Rattus norvegicus, UniProt Q02293+Q04631); assay: In vitro inhibitory activity against Farnesyltransferase (FTase); assay type: protein-complex assay
In short: (§1)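 Compounds were generally tested once, with some tested at n = 2, 4 or 8. Enzyme values are IC50 and cellular values are EC50 (nM). Stated assay reliability is ±50% for the in vitro assay and ±50–100% for the cellular assay. A 3-fold difference is treated as significant.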

Rattus norvegicus [2] = species: Rattus norvegicus; assay: Inhibitory activity against whole cell Ras prenylation; assay type: functional; in short: as §1
Rattus norvegicus [3] = species: Rattus norvegicus; assay: Inhibitory activity against whole cell Ras prenylation at a concentration of 1000 nM; assay type: functional
Rattus norvegicus [4] = species: Rattus norvegicus; assay: Inhibitory activity against whole cell Ras prenylation at a concentration of 300 nM; assay type: functional
Rattus norvegicus [5] = species: Rattus norvegicus; assay: Inhibitory activity against whole cell Ras prenylation at a concentration of 50 nM; assay type: functional

| Compound | IC50 [1] | EC50 (Rattus norvegicus [2]) | inhibition at 1 µM (Rattus norvegicus [3]) | inhibition at 0.3 µM (Rattus norvegicus [4]) | inhibition at 0.05 µM (Rattus norvegicus [5]) |
| --- | --- | --- | --- | --- | --- |
| CSCC[C@H](NC(=O)c1ccc(CN[C@H](CO)CC2CCCCC2)cc1-c1ccccc1)C(=O)O | 8 nM |  |  |  |  |
| CSCC[C@H](NC(=O)c1ccc(CNCCC2CCCCC2)cc1-c1ccccc1C)C(=O)O | 0.17 nM | 200 nM |  |  |  |
| CSCC[C@H](NC(=O)c1ccc(CNC(CC2CCCCC2)CC2CCCCC2)cc1-c1ccccc1C)C(=O)O | 0.25 nM |  | 75% |  |  |
| CSCC[C@H](NC(=O)c1ccc(CN[C@H](CO)Cc2ccccc2)cc1-c1ccccc1C)C(=O)O | 4.6 nM |  |  |  |  |
| CSCC[C@H](NC(=O)c1ccc(CN(CCC2CCCCC2)C(=O)c2ccccc2)cc1-c1ccccc1C)C(=O)O | 1.1 nM | > 1000 nM |  |  |  |
| COC[C@H](CC1CCCCC1)NCc1ccc(C(=O)N[C@@H](CCSC)C(=O)O)c(-c2ccccc2C)c1 | 0.66 nM |  |  | 47% |  |
| CSCC[C@H](NC(=O)c1ccc(CN[C@H](CSc2ccccc2C)CC2CCCCC2)cc1-c1ccccc1C)C(=O)O | 0.42 nM |  | 77% |  |  |
| CSCC[C@H](NC(=O)c1ccc(CN(C)CCC2CCCCC2)cc1-c1ccccc1C)C(=O)O | 0.87 nM | 12 nM |  |  |  |
| CSCC[C@H](NC(=O)c1ccc(CN(CCC2CCCCC2)Cc2ccccc2)cc1-c1ccccc1C)C(=O)O | 3.5 nM | > 1000 nM |  |  |  |
| CCSC[C@H](CC1CCCCC1)NCc1ccc(C(=O)N[C@@H](CCS(C)(=O)=O)C(=O)O)c(-c2ccccc2C)c1 | 1 nM |  |  | 34% |  |
| CSCC[C@H](NC(=O)c1ccc(CN[C@H](CO)C2CCCCC2)cc1-c1ccccc1C)C(=O)O | 4 nM |  |  |  |  |
| CSCC[C@H](NC(=O)c1ccc(CN[C@H](C)CC2CCCCC2)cc1-c1ccccc1C)C(=O)O | 0.7 nM | > 1000 nM |  |  |  |
| CSCC[C@H](NC(=O)c1ccc(CN[C@H](CSC(C)(C)C)CC2CCCCC2)cc1-c1ccccc1C)C(=O)O | 0.6 nM | 2.8 nM |  |  |  |
| CSCC[C@H](NC(=O)c1ccc(CN[C@H](CSC2CCCCC2)CC2CCCCC2)cc1-c1ccccc1C)C(=O)O | 0.41 nM |  | 80% |  |  |
| CCS(=O)(=O)C[C@H](CC1CCCCC1)NCc1ccc(C(=O)N[C@@H](CCSC)C(=O)O)c(-c2ccccc2C)c1 | 0.14 nM |  |  |  | 59% |
| CSCC[C@H](NC(=O)c1ccc(CN(CCC2CCCCC2)C(=O)OC(C)(C)C)cc1-c1ccccc1C)C(=O)O | 0.17 nM | 160 nM |  |  |  |
| CCS(=O)(=O)C[C@H](CC1CCCCC1)NCc1ccc(C(=O)N[C@@H](CCS(C)(=O)=O)C(=O)O)c(-c2ccccc2C)c1 | 1.2 nM |  | 63% |  |  |
| CSCC[C@H](NC(=O)c1ccc(CN(CCC2CCCCC2)C(C)=O)cc1-c1ccccc1C)C(=O)O | 2.9 nM | > 1000 nM |  |  |  |
| CCCC[C@H](CC1CCCCC1)NCc1ccc(C(=O)N[C@@H](CCSC)C(=O)O)c(-c2ccccc2C)c1 | 0.46 nM | 4.3 nM |  |  |  |
| CCSC[C@H](CC1CCCCC1)NCc1ccc(C(=O)N[C@@H](CCSC)C(=O)O)c(-c2ccccc2C)c1 | 0.2 nM | 4.4 nM |  |  |  |
| CSCC[C@H](NC(=O)c1ccc(CN[C@H](/C=C/CC(C)C)CC2CCCCC2)cc1-c1ccccc1C)C(=O)O | 0.22 nM |  |  |  |  |
| CSCC[C@H](NC(=O)c1ccc(CN[C@H](CSc2ccccc2)CC2CCCCC2)cc1-c1ccccc1C)C(=O)O | 0.2 nM | 12 nM |  |  |  |
| CSCC[C@H](NC(=O)c1ccc(CN[C@H](CCCC(C)C)CC2CCCCC2)cc1-c1ccccc1C)C(=O)O | 0.28 nM | 52 nM |  |  |  |
| CSCC[C@H](NC(=O)c1ccc(CN[C@H](CO)CC2CCCCC2)cc1-c1ccccc1C)C(=O)O | 0.16 nM | 190 nM |  |  |  |
| CSCC[C@H](NC(=O)c1ccc(CN[C@@H](CO)CC2CCCCC2)cc1-c1ccccc1C)C(=O)O | 12 nM |  |  |  |  |
| CSCC[C@H](NC(=O)c1ccc(CN[C@@H](CO)C2CCCCC2)cc1-c1ccccc1C)C(=O)O | 10 nM |  |  |  |  |
| CC[C@H](CC1CCCCC1)NCc1ccc(C(=O)N[C@@H](CCSC)C(=O)O)c(-c2ccccc2C)c1 | 0.7 nM | > 1000 nM |  |  |  |
